MsrA inhibitor: bovine MsrA enzyme inhibitors, primary screen, biochemical, absorbance, HTS | Methionine sulfoxide reductase A (Bos taurus) | purified bovine MsrA, absorbance read-out | inhibition, % at 15.5 µM | hit rate 0.75% among 360,000; in the data active = inhibition above about 4.5%;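 also: 0% = vehicle wells with enzyme and 100% = reference inhibitor wells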
MC4R barr agon: MC4R agonists recruiting beta-arrestin, primary screen, cell-based, luminescence, agonist arm of biased-ligand search | activation, % at 8.9 µM | hit rate 0.98% among 360,000 | U2OS MC4R beta-arrestin complementation; percent of melanotan II response, DMSO zero;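 active = activation above a per-plate cutoff, the mean activation of sample wells on that plate plus 3 SD, cut at about 8% in these data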
MC4R antag cAMP: MC4R antagonists of cAMP signaling, primary screen, cell-based, TR-FRET, antagonist arm of biased-ligand search; inhibition, % at 6.5 µM; MC4R-expressing cells, MTII-stimulated cAMP, LANCE TR-FRET; Melanocortin receptor 4 (Homo sapiens), P32245; AID 540295, 2011; hit rate 0.48% among 360,000;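 active = inhibition above its plate's cutoff, the mean of tested wells on that plate plus 3 SD, cut at about 29% in these data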;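 also: 0% = Melanotan II alone and 100% = Melanotan II plus saturating MCL0020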
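System: U2OS cells stably expressing human melanocortin 4 receptor (MC4R). Reagent: Melanotan II challenge after compound preincubation. Doses: 6.5 µM. Times: 30-min compound, 1-h challenge, 1-h detection, room temperature. Measured by: TR-FRET with Eu-cAMP and labeled anti-cAMP, 671 nm. Replicates: singlicate.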
bovine MsrA act: bovine MsrA enzyme activators, primary screen, biochemical, absorbance, HTS. hit rate 0.3% among 360,000. AID 602163, 2012. activation, % at 10.6 µM. purified bovine MsrA, absorbance read-out. Methionine sulfoxide reductase A (Bos taurus); in the data active = activation above about 7.5%;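 also: 0% = vehicle and 100% = reference activator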
MC4R barr conf: MC4R beta-arrestin agonists, retest, confirmation, cell-based, luminescence, U2OS; AID 602192, 2012; U2OS MC4R beta-arrestin recruitment; scaled DMSO 0%, Melanotan II 100%; activation, % at 8.9 µM; hit rate 31% among 2,400; shares compounds with MC4R barr agon;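 active = mean activation across replicates above the hit cutoff set in the earlier primary screen, cut at about 8% in these data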
MOR DOR agonist: agonists of MOR-DOR heterodimerization, counter-screen for MC4R biased agonist project, cell-based, luminescence | AID 602194, 2012 | hit rate 5.8% among 2,400 | activation, % at 9.2 µM | shares compounds with MC4R barr agon | U2OS PathHunter beta-arrestin, beta-gal luminescence; percent of deltorphin B response, DMSO zero;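 active = mean activation across replicates exceeds the hit threshold derived in the earlier primary screen, cut at about 18% in these data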;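 also: 100% = deltorphin B at 0.9 µM final and 0% = DMSO alone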
Target sequence (P35372 whole entry, looked up): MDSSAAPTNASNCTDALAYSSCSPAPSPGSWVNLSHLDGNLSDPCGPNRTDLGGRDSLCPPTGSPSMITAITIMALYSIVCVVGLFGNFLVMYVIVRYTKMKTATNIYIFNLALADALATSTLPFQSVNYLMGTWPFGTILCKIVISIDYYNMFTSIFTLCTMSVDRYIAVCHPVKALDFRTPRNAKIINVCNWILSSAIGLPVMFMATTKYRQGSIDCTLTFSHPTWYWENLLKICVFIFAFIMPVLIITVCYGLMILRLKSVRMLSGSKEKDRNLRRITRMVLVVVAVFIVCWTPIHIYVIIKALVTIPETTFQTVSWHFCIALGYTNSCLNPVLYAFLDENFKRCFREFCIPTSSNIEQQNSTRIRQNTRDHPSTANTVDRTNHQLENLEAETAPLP
Target sequence (P41143 whole entry, looked up): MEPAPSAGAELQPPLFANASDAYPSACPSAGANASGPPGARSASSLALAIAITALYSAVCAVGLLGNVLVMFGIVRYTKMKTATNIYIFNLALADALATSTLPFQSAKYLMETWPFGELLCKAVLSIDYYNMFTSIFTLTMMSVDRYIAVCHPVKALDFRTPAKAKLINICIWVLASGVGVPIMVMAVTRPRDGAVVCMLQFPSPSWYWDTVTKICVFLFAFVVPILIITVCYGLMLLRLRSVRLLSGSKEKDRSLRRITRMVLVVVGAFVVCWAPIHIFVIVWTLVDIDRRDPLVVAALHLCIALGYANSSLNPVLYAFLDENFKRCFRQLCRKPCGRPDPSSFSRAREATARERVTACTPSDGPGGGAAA
* hit, by the source's call; . = not tested or not shown. Hits are enriched below; roughly 2.3% of the tested compounds scored in any of these assays.

SMILES	MsrA inhibitor	MC4R barr agon	MC4R antag cAMP	bovine MsrA act	MC4R barr conf	MOR DOR agonist
COc1nc(NC(C)C)nc(N(C#N)CN2C(=O)c3ccccc3S2(=O)=O)n1	-0.5	-0.3	17.4	-13.9	.	.
Cc1cc(=O)[nH]c(NN=Cc2c(Cl)cccc2Cl)n1	0.8	-1.0	-5.1	5.3	.	.
Cc1sc2nc(CSc3cccc(C(F)(F)F)c3)[nH]c(=O)c2c1C	-0.7	16.1*	-9.9	-7.1	5.5	2.5
CCn1c(SCC(=O)Nc2ccc(Cl)cc2)nc2nc3c(cc2c1=O)CCCC3	0.4	-0.1	11.9	-2.4	.	.
CC(C)c1ccc(NC(=O)COC(=O)/C=C/c2cccc([N+](=O)[O-])c2)cc1	0.3	16.0*	0.7	0.5	0.6	2.8
CCCCCCCCC[n+]1cccc2c3ccccc3ccc21	.	12.8*	-12.4	1.5	8.4*	6.8
Cc1ccc(C(=O)Nc2ccc(C(=O)O)cc2NC(=O)c2ccc(C)cc2)cc1	0.8	-1.3	22.8	-1.9	.	.
Cc1ccc(C(=O)Nn2cnnc2)cc1[N+](=O)[O-]	-0.2	-2.1	1.1	-2.5	.	.
O=C1N/C(=C/c2cccn2-c2ccccc2)C(=O)N1Cc1ccc(F)cc1	2.1	17.0*	-6.6	-4.8	2.3	5.2
O=C(COc1ccc(Cl)cc1)Nc1ccccc1C(=O)NCc1ccco1	0.6	5.7	-5.0	0.6	.	.
COc1nc(-c2ccccc2)ccc1-c1noc(-c2ccco2)n1	0.0	30.9*	2.2	0.2	0.3	3.4
COc1ccccc1C(=O)Nc1cccc(S(=O)(=O)N2CCCC2)c1	0.1	3.0	1.7	-2.4	.	.
CN(C)CCCN(C(=O)/C=C/c1cccs1)c1nc2ccc(F)cc2s1	0.6	10.0*	-7.5	-8.9	15.5*	7.7
Cc1cc(NC(=O)CCCOc2ccc(Cl)cc2Cl)no1	-0.1	17.5*	13.8	-1.1	2.8	2.0
Cc1c(O)nc(SCC(=O)Nc2ccc3c4c(cccc24)CC3)n(-c2ccccc2)c1=O	0.6	-4.0	18.9	-3.4	.	.
O=C(CCc1ccccc1)NC(NC(=S)Nc1cccc(Cl)c1)C(Cl)(Cl)Cl (stereo unspecified)	-0.2	5.9	15.0	0.0	.	.
C=CCOc1ccc(Br)cc1/C=C1/SC(=Nc2ccc(C(=O)O)cc2)NC1=O	1.1	-1.6	23.9	-1.1	.	.
O=C(Nc1ccc(-c2nc3c(ccc4ccccc43)o2)cc1)c1ccco1	-0.1	15.3*	2.8	-12.4	4.0	6.4
CC1CCN(C(=O)Cn2c(=O)n(-c3ccc(F)cc3)c(=O)c3sccc32)CC1	-0.8	-0.8	10.8	-2.3	.	.
Cc1ccc2nc(N(CCN(C)C)C(=O)/C=C/c3cccs3)sc2c1	1.9	16.1*	-17.9	-13.4	6.1	4.0
Cc1ccc(NC(=O)c2cc(NC(=O)c3ccco3)ccc2N2CCCCC2)cc1	0.8	17.7*	20.2	2.1	6.2	6.8
CN=C1SC(CC(=O)Nc2ccccc2F)C(=O)N1C (stereo unspecified)	-0.3	-0.2	-0.6	0.5	.	.
O=C1N(Nc2ccccc2)C(c2ccc(Br)cc2)C12CCCCC2 (stereo unspecified)	-0.6	24.0*	-2.0	-5.3	10.1*	4.7
O=C(N/N=C/c1cccc2ccccc12)c1ccncc1	3.4	1.8	-6.4	-2.8	.	.
COCC(=O)Nc1c(C(=O)Nc2ccccc2OC)oc2ccccc12	0.3	22.0*	3.1	-2.0	2.8	5.0
SMILES	MsrA inhibitor	MC4R barr agon	MC4R antag cAMP	bovine MsrA act	MC4R barr conf	MOR DOR agonist
CCOc1cccc2sc(N(CCN(C)C)C(=O)/C=C/c3cccs3)nc12	.	15.0*	-2.5	-1.2	3.4	8.9
Cc1cccc(NC(=O)c2sccc2-n2cccc2)c1C	1.1	-1.8	3.2	2.1	.	.
CCOC(=O)c1sc(NC(=O)c2ccc(S(=O)(=O)N3CCCCC3)cc2)nc1-c1ccccc1	1.3	-0.6	-2.1	1.8	.	.
CN(C)c1ccc(/C=N/N(CCC(=O)NC(C)(C)C)C2=NS(=O)(=O)c3ccccc32)cc1	-1.5	-1.0	11.9	-0.4	.	.
COc1ccc(Cl)cc1NC(=O)Cc1c(F)cccc1Cl	1.5	15.0*	1.5	-1.6	-2.6	2.2
CCCCCCCCNC(=O)c1cccnc1SCC(=O)Nc1ccccc1OC	0.7	14.6*	-1.8	-1.8	7.9	4.6
NC1=NC[C@@H](Cc2ccc(O)cc2)N1CCc1cc(C(F)(F)F)cc(C(F)(F)F)c1	-1.3	1.5	3.0	-10.4	.	.
COc1ccc(NC(=O)COc2ccc(C(=O)NCc3cccnc3)cc2OC)cc1	-0.8	-2.3	3.4	-4.0	.	.
CC1CCCCN1S(=O)(=O)c1ccc(S(=O)(=O)N2CCN(c3ccccc3)CC2)cc1 (stereo unspecified)	0.4	9.8*	2.4	-1.6	15.2*	4.0
CCC(C)(C)C1CCC2(CC1)NC(=O)N(CC(=O)N(C)Cc1ccc(OC(F)F)cc1)C2=O (stereo unspecified)	-0.3	17.1*	-3.6	-3.0	1.9	6.7
CCCc1cnc(Nc2nc(C(N)Cc3ccc(C(F)(F)F)cc3)cs2)nc1 (stereo unspecified)	-2.0	14.6*	27.0	-4.2	13.6*	6.2
COc1ccc(C(=O)Nc2cc(-c3ccc(C)cc3)no2)cc1	0.4	9.8*	-1.4	-9.8	-2.0	5.3
O=C(CSc1nnc(-c2ccc(Br)cc2)o1)Nc1cccc(C(=O)O)c1	1.0	-1.3	13.9	-4.7	.	.
Cc1ccc(Nc2nc3ccccc3c(=O)s2)cc1C	0.4	-2.9	3.3	-6.7	.	.
COc1cc2c(-c3ccccc3)c(C)oc2cc1/C=N/NC(N)=S	1.7	16.1*	22.9	-1.9	8.7*	10.5
CC(=O)Nc1cc(-c2ccccc2)cn2c(-c3cccc(C(C)=O)c3)cnc12	0.1	21.0*	5.6	-4.0	19.6*	2.7
CC(=O)Nc1cc(-c2ccc(S(C)(=O)=O)cc2)cn2c(-c3ccc(F)c(Cl)c3)cnc12	0.6	19.5*	11.5	-1.5	16.9*	3.6
COc1ccc(/C=C2\SC(=O)N(CC(=O)Nc3ccc(O)cc3)C2=O)cc1OC	2.9	1.2	4.5	-2.3	.	.
COc1cccc(CN2CC(O)=C(c3nc(-c4ccc(Cl)cc4)cs3)C2=N)c1	0.2	1.9	1.8	3.6	.	.
Cc1cc(C=C2C(=O)c3ccccc3C2=O)c(C)n1C	1.3	20.8*	-6.1	-6.0	-0.2	9.7
Cn1c(Cn2c(=O)sc3ccccc32)nnc1SCC(=O)N1CCCCCC1	-0.4	-0.2	2.0	-3.6	.	.
CCc1noc(C)c1C(=O)Nc1nc(-c2ccc(OC)c(OC)c2)cs1	0.6	-2.0	10.4	-3.0	.	.
CN(CC(=O)NC(=O)NCc1ccccc1)Cc1cccc(Cl)c1Cl	-0.3	-1.2	2.9	-0.8	.	.

Screens from PubChem.
